This passage reports GI50, EC50 and MIC results from ChEMBL document CHEMBL1159367, “Antineoplastic agents. 485. Isolation and structure of cribrostatin 6, a dark blue cancer cell growth inhibitor from the marine sponge Cribrochalina sp” (2003).

Type in all cases: functional
One experiment has as its system BXPC-3. Description: Growth inhibition of human BxPC3 cells.
The next experiment relates to MCF7. Description: Growth inhibition of human MCF7 cells.
The next experiment relates to SF-268. The experiment can be described thus: Growth inhibition of human SF268 cells.
The subject of a further experiment is NCI-H460. Description: Growth inhibition of human NCI-H460 cells.
The test system of the next experiment is KM-20L2. Description: Growth inhibition of human KM20L2 cells.
In a further experiment the test system is DU-145. The experiment can be described thus: Growth inhibition of human DU145 cells.
The next experiment concerns P388. Description: Growth inhibition of mouse P388 cells.
The next experiment relates to Candida albicans. Description: Antimicrobial activity against Candida albicans ATCC 90028 by broth microdilution susceptibility assay.
For the next experiment, the system named is Cryptococcus neoformans. The experiment can be described thus: Antimicrobial activity against Cryptococcus neoformans ATCC 90112 by broth microdilution susceptibility assay.
In another experiment the test system is Micrococcus luteus. The experiment can be described thus: Antimicrobial activity against Micrococcus luteus Presque Isle 456 by broth microdilution susceptibility assay.
Experiment [1] concerns Staphylococcus aureus. The experiment can be described thus: Antimicrobial activity against Staphylococcus aureus ATCC 29213 by broth microdilution susceptibility assay. The method, boiled down: (§1)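 Broth microdilution susceptibility testing following established reference methods. MIC was taken as the lowest compound concentration giving complete inhibition of visible growth, with wells optically clear.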

The subject of experiment [2] is Staphylococcus aureus. Description: Antimicrobial activity against methicillin-resistant Staphylococcus aureus isolate by broth microdilution susceptibility assay. The method, boiled down: as §1
Experiment [3] deals with Enterococcus faecalis. The experiment can be described thus: Antimicrobial activity against Enterococcus faecalis ATCC 29212 isolate by broth microdilution susceptibility assay. The method, boiled down: as §1
Experiment [4] relates to Enterococcus faecalis. The experiment can be described thus: Antimicrobial activity against vancomycin-resistant Enterococcus faecalis isolate by broth microdilution susceptibility assay. The method, boiled down: as §1
The test system of the next experiment is Bacillus subtilis. Description: Antimicrobial activity against Bacillus subtilis isolate by broth microdilution susceptibility assay.
Experiment [5] relates to Streptococcus pneumoniae. Description: Antimicrobial activity against Streptococcus pneumoniae ATCC 6303 by broth microdilution susceptibility assay.
In experiment [6] the test system is Streptococcus pneumoniae. Description: Antimicrobial activity against penicillin-resistant Streptococcus pneumoniae isolate by broth microdilution susceptibility assay. The method, boiled down:
as §1

Experiment [7] relates to Streptococcus pneumoniae. Description: Antimicrobial activity against Streptococcus pneumoniae isolate by broth microdilution susceptibility assay.
For a further experiment, the system named is Streptococcus. The experiment can be described thus: Antimicrobial activity against Streptococcus isolate by broth microdilution susceptibility assay.
Experiment [8] concerns Stenotrophomonas maltophilia. Description: Antimicrobial activity against Stenotrophomonas maltophilia ATCC 13637 by broth microdilution susceptibility assay.
In another experiment the test system is Escherichia coli. The experiment can be described thus: Antimicrobial activity against Escherichia coli ATCC 25922 by broth microdilution susceptibility assay.
For a further experiment, the system named is Enterobacter cloacae. The experiment can be described thus: Antimicrobial activity against Enterobacter cloacae ATCC 13047 by broth microdilution susceptibility assay.
For the next experiment, the system named is Neisseria gonorrhoeae. Description: Antimicrobial activity against Neisseria gonorrhoeae ATCC 49226 by broth microdilution susceptibility assay.

In brackets after ≈: the same amount, converted by molar mass. A value given as a limit tells only on which side of the number the result lay.

Regarding `CCOC1=C(C)C(=O)c2ccn3c(C)ncc3c2C1=O` [CRIBROSTATIN 6], the GI50 with BXPC-3 is above 1 µg/mL; in the experiment with MCF7, 0.21 µg/mL (≈ 0.777 µM); with SF-268, 0.24 µg/mL (≈ 0.888 µM); with NCI-H460, above 1 µg/mL; in the experiment on KM-20L2, above 1 µg/mL; in the experiment on DU-145, 0.38 µg/mL (≈ 1.41 µM). Also, the GI50 in the experiment on P388 is 0.29 µg/mL (≈ 1.07 µM). Besides, the EC50 in the experiment on P388 (read-out: ED50 (the source's name)) came to 0.3 µg/mL (≈ 1.11 µM). Moreover, the minimal inhibitory concentration (MIC) against Candida albicans turned out to be 64 µg/mL (≈ 237 µM); in the experiment on Cryptococcus neoformans it was 2 µg/mL (≈ 7.4 µM); in the experiment on Micrococcus luteus, 16 µg/mL (≈ 59.2 µM); against Staphylococcus aureus [1], 16 µg/mL (≈ 59.2 µM); against Staphylococcus aureus [2] it was 16 µg/mL (≈ 59.2 µM); against Enterococcus faecalis [3], 32 µg/mL (≈ 118 µM). Further, the minimum inhibitory concentration (MIC) against Enterococcus faecalis [4] turned out to be 32 µg/mL (≈ 118 µM); against Bacillus subtilis it was 2 µg/mL (≈ 7.4 µM); in the experiment on Streptococcus pneumoniae [5] it was 0.5 µg/mL (≈ 1.85 µM); with Streptococcus pneumoniae [6], 2 µg/mL (≈ 7.4 µM); in the experiment on Streptococcus pneumoniae [7] it was 1 µg/mL (≈ 3.7 µM); against Streptococcus, 16 µg/mL (≈ 59.2 µM). The MIC in experiment [8] was above 64 µg/mL; against Escherichia coli it was above 64 µg/mL; in the experiment with Enterobacter cloacae, above 64 µg/mL; in the experiment on Neisseria gonorrhoeae, 0.0625 µg/mL (≈ 0.231 µM).
